The text below walks through data of ChEMBL document CHEMBL4414574, “Structure-Based Discovery and Development of a Series of Potent and Selective Bromodomain and Extra-Terminal Protein Inhibitors” (J Med Chem, 2019).

Calls of active or inactive are those of the source.

The nature of series [1]: Half life in ICR mouse plasma at 50 mg/kg, po administered via gavage measured after 0.25 to 24 hrs by UPLC/MS analysis. It is filed as ADME, organism-based. The procedure, abridged:
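Male ICR mice dosed orally in 1% DMSO/0.5% HPMC vehicle; plasma or brain drug levels used to derive Tmax, Cmax, AUC0-t, AUC0-inf and T1/2.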

The next series concerns MDA-MB-436. Put plainly: Antiproliferative activity against human MDA-MB-436 cells after 72 hrs by CCK8 or SRB assay. It is filed as functional, cell-based. On the technique in general: Formazan colour is commonly taken as a measure of viable cells.
The nature of series [2]: Half life in dog plasma at 3 mg/kg, po. It is filed as ADME, organism-based, Canis lupus familiaris.
The subject of series [3] is MV4-11. Put plainly: Induction of apoptosis in human MV4-11 cells assessed as reduction in c-IAP2 level after 24 hrs by Western blot analysis. The class given is functional, cell-based. (A western blot detects proteins with antibodies after separation by electrophoresis.)
The nature of series [4]: Ratio of drug level in brain to plasma in rat. It is filed as ADME. The method in brief:
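Rats dosed orally at 50 mg/kg in 1% DMSO/0.5% HPMC; drug measured in plasma and brain.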

Series [5] concerns the target Histone acetyltransferase p300 (Homo sapiens) (UniProt Q09472). Put plainly: Binding affinity to human partial length EP300 (A1040 to G1161 residues) expressed in Escherichia coli BL21 cells assessed as residual binding level at 1 uM measured after 1 hr by quantitative PCR based BROMOscan assay relative to control. The procedure, abridged: (§1)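 A BROMOScan competition-binding panel of 32 bromodomains was run at a single 1 μM compound concentration. Results are primary-screen 'Percent Control', where lower values indicate stronger binding.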

Series [6] concerns the target Histone acetyltransferase KAT2A (Homo sapiens) (UniProt Q92830). Put plainly: Binding affinity to human partial length GCN5L2 (E726 to K837 residues) expressed in Escherichia coli BL21 cells assessed as residual binding level at 1 uM measured after 1 hr by quantitative PCR based BROMOscan assay relative to control. The procedure, abridged:
as §1

In series [7] the test system is MV4-11. Kind of series: Induction of apoptosis in human MV4-11 cells assessed as increase in cleaved caspase-3 level after 24 hrs by Western blot analysis. It is filed as functional, cell-based. The procedure, abridged:
(§2)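 MV4-11 cells exposed to compound at the indicated doses for 24 h; lysates probed by Western blotting for the target protein, with GAPDH as loading control.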

The nature of series [8]: Bioavailability in dog at 1 mg/kg, iv. To be noted: in vivo. It is filed as ADME, organism-based, Canis lupus familiaris.
A short description of series [9]: Half life in dog liver microsomes. The class given is ADME, Canis lupus familiaris, Microsome. Background: Liver microsomes are vesicles of endoplasmic reticulum, rich in cytochrome P450 enzymes.
Series [10] has as its target T1, Bromodomain-containing protein 4 (Homo sapiens, UniProt O60885). Put plainly: Displacement of 5-FITC labelled (+)-JQ1 from His6-tagged human BRD4 bromodomain 1 expressed in Escherichia coli BL21(DE3) )-codon plus-RIL cells incubated for 4 hrs in dark condition by fluorescence anisotropy binding assay.
Series [11] concerns the target T1, Bromodomain-containing protein 4. Kind of series: Binding affinity to His6-tagged human BRD4 bromodomain 1 expressed in Escherichia coli BL21(DE3) )-codon plus-RIL cells by isothermal titration calorimetric method. The procedure, abridged:
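BRD4 BD1 was His6-tagged and expressed in E. coli BL21(DE3)-codon plus-RIL with IPTG induction overnight at 16 °C. It was purified on Ni-NTA with imidazole step elution and concentrated in HEPES pH 7.5/NaCl/DTT gel filtration buffer. Kd was measured by isothermal titration calorimetry.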

Series [12] concerns the target Histone acetyltransferase KAT2B (Homo sapiens) (UniProt Q92831). Kind of series: Binding affinity to human partial length PCAF (G715 to D831 residues) expressed in mammalian expression system assessed as residual binding level at 1 uM measured after 1 hr by quantitative PCR based BROMOscan assay relative to control. The method in brief: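 Bromodomain panel screen (32 bromodomains) run at 1 μM single concentration; primary binding reported as 'Percent Control', lower values meaning stronger interaction.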

For series [13], the system named is MV4-11. Kind of series: Induction of apoptosis in human MV4-11 cells assessed as induction of PARP cleavage at 10 to 1000 nM after 24 hrs by Western blot analysis. The class given is functional, cell-based. The method in brief: as §2
Series [14] is described as follows: Half life in rat plasma at 3 mg/kg, iv. It is filed as ADME, organism-based.
Series [15] can be described thus: Tmax in ICR mouse at 10 mg/kg, po administered via gavage measured after 0.25 to 24 hrs by UPLC/MS analysis. It is filed as ADME, organism-based. As to conditions: in vivo. The method in brief: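 Male ICR mice dosed orally (3, 10 or 100 mg/kg, per line) in 1% DMSO/0.5% HPMC vehicle; plasma drug levels measured.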
A short description of series [16]: AUC (0 to infinity) in dog plasma at 3 mg/kg, po. It is filed as ADME, organism-based, Canis lupus familiaris. Also on record: dose 3 mg/kg, route oral, time infinity. The procedure, abridged: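 Compound was given orally or intravenously in 1% DMSO/0.5% HPMC vehicle. Concentrations in plasma, or in brain where stated, gave Tmax, Cmax, T1/2, AUC0-t and AUC0-inf.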

Chain of Histone acetyltransferase KAT2B (Homo sapiens) (Q92831 whole entry, looked up, the tested form may be a part): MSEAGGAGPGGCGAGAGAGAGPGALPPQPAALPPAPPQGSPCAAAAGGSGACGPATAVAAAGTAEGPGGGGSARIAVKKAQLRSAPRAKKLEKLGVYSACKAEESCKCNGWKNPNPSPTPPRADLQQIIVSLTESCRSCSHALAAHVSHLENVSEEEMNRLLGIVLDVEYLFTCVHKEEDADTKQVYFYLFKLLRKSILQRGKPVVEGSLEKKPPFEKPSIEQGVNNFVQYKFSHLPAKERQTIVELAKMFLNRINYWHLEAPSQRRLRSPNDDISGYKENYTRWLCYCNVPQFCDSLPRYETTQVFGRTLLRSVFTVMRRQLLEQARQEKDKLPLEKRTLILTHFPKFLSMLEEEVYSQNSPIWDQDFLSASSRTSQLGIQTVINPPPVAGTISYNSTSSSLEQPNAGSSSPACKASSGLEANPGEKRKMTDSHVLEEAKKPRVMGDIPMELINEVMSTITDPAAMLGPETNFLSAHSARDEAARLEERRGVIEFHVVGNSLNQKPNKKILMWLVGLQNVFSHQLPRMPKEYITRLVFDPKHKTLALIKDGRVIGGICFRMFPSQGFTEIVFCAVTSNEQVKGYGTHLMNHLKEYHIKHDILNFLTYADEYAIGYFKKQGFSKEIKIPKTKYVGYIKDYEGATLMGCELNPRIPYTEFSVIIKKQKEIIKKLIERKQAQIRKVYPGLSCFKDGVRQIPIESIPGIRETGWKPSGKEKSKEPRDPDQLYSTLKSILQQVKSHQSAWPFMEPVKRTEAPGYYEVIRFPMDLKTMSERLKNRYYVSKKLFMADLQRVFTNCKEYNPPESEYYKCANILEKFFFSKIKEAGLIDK
Chain of Histone acetyltransferase p300 (Homo sapiens) (Q09472 whole entry, the tested form may be a part): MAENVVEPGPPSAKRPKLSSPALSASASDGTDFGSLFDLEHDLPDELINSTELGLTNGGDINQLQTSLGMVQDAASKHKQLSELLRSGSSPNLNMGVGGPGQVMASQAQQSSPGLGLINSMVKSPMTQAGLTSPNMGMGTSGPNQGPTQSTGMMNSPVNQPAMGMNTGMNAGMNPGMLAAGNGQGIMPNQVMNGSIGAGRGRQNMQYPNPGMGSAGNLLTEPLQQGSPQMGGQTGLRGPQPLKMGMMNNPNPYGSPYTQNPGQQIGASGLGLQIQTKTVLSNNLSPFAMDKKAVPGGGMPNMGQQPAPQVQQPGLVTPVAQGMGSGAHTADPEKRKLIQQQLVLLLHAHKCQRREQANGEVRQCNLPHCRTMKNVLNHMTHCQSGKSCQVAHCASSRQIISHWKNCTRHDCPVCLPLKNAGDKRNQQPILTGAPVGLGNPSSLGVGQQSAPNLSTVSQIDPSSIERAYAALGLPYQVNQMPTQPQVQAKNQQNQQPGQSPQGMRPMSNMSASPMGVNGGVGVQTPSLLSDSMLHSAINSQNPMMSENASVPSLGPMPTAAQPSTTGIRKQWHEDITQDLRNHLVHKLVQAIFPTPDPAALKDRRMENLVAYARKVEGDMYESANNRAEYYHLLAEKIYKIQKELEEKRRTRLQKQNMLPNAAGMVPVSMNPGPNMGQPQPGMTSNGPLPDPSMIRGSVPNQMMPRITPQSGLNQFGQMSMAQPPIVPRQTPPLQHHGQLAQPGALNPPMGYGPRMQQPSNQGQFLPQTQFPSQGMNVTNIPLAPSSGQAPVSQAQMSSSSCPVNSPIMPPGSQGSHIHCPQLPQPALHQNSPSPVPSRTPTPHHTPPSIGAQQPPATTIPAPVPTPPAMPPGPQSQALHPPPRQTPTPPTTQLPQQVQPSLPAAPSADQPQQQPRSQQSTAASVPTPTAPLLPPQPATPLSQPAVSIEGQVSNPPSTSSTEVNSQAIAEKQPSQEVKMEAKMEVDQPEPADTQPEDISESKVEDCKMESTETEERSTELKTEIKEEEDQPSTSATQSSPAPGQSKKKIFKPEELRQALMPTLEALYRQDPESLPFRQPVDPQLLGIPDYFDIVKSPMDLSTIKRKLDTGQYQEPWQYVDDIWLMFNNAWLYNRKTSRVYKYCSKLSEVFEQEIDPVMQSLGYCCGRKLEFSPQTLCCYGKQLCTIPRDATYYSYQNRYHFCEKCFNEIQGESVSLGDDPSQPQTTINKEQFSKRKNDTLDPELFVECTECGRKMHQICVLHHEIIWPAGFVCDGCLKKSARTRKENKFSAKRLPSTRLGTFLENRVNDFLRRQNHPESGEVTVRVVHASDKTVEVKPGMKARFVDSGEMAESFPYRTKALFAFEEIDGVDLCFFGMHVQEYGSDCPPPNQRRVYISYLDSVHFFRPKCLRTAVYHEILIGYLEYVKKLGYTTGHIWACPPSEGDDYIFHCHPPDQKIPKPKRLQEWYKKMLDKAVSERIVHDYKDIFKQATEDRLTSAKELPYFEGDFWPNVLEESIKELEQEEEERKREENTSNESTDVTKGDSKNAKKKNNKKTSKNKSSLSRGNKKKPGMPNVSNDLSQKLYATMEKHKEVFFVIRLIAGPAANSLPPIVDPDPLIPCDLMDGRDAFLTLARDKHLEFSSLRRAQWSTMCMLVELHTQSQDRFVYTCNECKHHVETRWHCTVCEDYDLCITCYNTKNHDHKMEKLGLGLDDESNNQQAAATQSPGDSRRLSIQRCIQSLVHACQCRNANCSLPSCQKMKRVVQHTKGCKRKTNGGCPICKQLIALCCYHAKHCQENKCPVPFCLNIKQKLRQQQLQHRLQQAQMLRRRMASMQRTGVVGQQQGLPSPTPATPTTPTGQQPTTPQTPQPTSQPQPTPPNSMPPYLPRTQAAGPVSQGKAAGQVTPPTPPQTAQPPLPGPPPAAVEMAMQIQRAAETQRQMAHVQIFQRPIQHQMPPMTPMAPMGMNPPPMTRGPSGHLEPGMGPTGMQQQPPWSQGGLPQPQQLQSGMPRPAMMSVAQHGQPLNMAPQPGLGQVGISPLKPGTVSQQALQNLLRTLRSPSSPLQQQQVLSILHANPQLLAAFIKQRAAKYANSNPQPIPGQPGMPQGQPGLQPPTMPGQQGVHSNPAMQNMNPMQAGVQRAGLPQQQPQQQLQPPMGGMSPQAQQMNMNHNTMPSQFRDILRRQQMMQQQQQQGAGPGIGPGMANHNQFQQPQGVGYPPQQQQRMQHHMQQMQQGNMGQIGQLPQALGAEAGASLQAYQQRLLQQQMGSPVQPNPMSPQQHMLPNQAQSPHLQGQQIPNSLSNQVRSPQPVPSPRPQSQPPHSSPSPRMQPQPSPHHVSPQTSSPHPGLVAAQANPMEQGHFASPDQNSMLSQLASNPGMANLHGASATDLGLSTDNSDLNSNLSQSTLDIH
Chain of Histone acetyltransferase KAT2A (Homo sapiens) (Q92830 2-837 limits assumed): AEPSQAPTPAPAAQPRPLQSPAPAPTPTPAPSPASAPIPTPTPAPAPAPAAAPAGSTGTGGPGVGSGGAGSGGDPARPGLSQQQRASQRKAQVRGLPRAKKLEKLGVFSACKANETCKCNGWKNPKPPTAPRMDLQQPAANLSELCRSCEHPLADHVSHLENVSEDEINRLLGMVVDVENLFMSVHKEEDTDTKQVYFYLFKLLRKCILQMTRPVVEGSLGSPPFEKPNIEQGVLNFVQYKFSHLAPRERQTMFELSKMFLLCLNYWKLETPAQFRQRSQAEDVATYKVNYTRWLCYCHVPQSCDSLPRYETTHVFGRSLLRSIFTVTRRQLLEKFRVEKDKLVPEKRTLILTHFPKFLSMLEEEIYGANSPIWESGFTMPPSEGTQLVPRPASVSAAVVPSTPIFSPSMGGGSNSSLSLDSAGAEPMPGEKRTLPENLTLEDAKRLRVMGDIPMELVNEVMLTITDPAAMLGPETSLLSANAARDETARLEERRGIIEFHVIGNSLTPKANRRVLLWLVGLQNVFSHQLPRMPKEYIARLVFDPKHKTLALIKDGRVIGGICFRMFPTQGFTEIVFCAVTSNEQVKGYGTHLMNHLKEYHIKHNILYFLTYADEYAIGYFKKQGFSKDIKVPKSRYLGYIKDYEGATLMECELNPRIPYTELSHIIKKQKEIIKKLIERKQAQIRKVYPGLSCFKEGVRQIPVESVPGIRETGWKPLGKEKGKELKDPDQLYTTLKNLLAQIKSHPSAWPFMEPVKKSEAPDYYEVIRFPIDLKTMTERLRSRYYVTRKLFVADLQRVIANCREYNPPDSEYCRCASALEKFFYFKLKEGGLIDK

Take `Cc1ccc(-n2nc(C(=O)N3C[C@@H](C)N[C@@H](C)C3)nc2-c2ccc3c(c2)N(C2CCCC2)[C@H](C)C(=O)N3C)cc1`: the half-life in [1] was 2.8 h; in series [2] it was 6.6 h; in [9], 0.3 h; in series [14], 1.8 h. For the same molecule, the result with MDA-MB-436 and with MV4-11 [13] was Active. For the same molecule, the Activity entry with MV4-11 [3] was “Dose-dependent effect”; in series [5] it was 20 to 50%; in [6], 70 to 100%; with MV4-11 [7], “Dose-dependent effect”; in series [12] it was 70 to 100%. Besides, in series [4], the BPR was 8.7%. In series [8], the bioavailability stood at 34.3%. Moreover, the IC50 in series [10] turned out to be 5.3 nM. Further, in series [11], the equilibrium dissociation constant (Kd) is 15.2 nM. The Tmax in series [15] came to 1.1 h. This molecule also had an AUC(0-inf) in [16] of 798 ng·h/mL.

One may read the half-life as the time needed for the level to fall by half in the phase considered. Read a low half-life as fast loss. One may read the bioavailability as dose-corrected exposure relative to a reference, in per cent. A low value points to little systemic uptake. As a reminder, the IC50 is the midpoint of a concentration-inhibition curve. What is called Kd is the free concentration of one partner at which half of the binding sites on the other are occupied at equilibrium, for simple one-to-one binding. As a reminder, the Tmax is the time at which the peak concentration occurs. The AUC(0-inf) is total exposure, with the tail of the curve extrapolated.
